Assay results from ChEMBL document CHEMBL1124712, “Pre- and postsynaptic dopaminergic activities of indolizidine and quinolizidine derivatives of 3-(3-hydroxyphenyl)-N-(n-propyl)piperidine (3-PPP). Further developments of a dopamine receptor model” (J Med Chem, 1990).
Active and inactive are the calls of the source. The rule behind the calls is not given here.

What was measured:
Rattus norvegicus [1] = experiment: DOPA accumulation in normal rat limbic region at 50 umol/kg expressed as percent of control; type: functional, Limbic system
Rattus norvegicus [2] = experiment: DOPA accumulation in normal rat striatal region at 50 umol/kg expressed as percent of control; type: functional
D(2) dopamine receptor [3] = molecular target: T1, D(2) dopamine receptor (Rattus norvegicus, UniProt P61169); experiment: In vitro inhibition of [3H]spiperone binding to Dopamine receptor D2 in rat striatal membranes; type: cell membranes, Membrane
T1 sequence (P61169 whole entry): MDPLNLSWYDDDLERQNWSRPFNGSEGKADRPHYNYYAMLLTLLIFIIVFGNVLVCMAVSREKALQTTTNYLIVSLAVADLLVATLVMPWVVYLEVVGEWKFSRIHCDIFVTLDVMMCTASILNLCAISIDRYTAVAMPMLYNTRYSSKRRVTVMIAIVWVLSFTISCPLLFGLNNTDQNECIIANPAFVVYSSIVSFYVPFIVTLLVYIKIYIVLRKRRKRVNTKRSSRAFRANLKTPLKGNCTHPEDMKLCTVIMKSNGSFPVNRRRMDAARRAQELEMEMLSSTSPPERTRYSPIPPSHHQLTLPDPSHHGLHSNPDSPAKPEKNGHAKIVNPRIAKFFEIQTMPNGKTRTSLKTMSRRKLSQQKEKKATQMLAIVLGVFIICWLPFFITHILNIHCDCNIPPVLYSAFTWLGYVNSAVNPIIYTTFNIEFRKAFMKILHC

Rattus norvegicus [4] = experiment: Locomotor activity in normal rat at 50 umol/kg expressed as percent of control; type: functional
Summary of the method: (§1)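 Untreated rats were given the test drug sc. Locomotor activity was recorded with motility meters and expressed as percent of controls, with significance by Student's t test (p < 0.05).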

Rattus norvegicus [5] = experiment: DOPA accumulation in normal rat cortex at 50 umol/kg expressed as percent of control; Inactive; type: functional, organism-based
Rattus norvegicus [6] = experiment: Locomotor activity in normal rat at 3.1 umol/kg expressed as percent of control; type: functional; summary of the method: as §1
Rattus norvegicus [7] = experiment: Locomotor activity in reserpine-pretreated rat at the dose of 50 umol/kg; Accumulation counts/30 min; type: functional
D(2) dopamine receptor [8] = molecular target: T1, D(2) dopamine receptor; experiment: In vitro inhibition of [3H]N-0437 binding to Dopamine receptor D2 in rat striatal membranes; type: cell membranes, Membrane
Rattus norvegicus [9] = experiment: DOPA accumulation in normal rat cortex at 12.5 umol/kg expressed as percent of control; Inactive; type: functional, organism-based
Rattus norvegicus [10] = experiment: DOPA accumulation in reserpine-pretreated rat striatal region after subcutaneous administration of 50 umol/kg; Inactive; type: functional, organism-based
Rattus norvegicus [11] = experiment: Locomotor activity in reserpine-pretreated ratat the dose of 50 umol/kg; Accumulation counts/30 min; type: functional
Rattus norvegicus [12] = experiment: Locomotor activity in normal rat at 12.5 umol/kg expressed as percent of control; type: functional; summary of the method: as §1
Rattus norvegicus [13] = experiment: DOPA accumulation in reserpine-pretreated rat cortex after subcutaneous administration of 50 umol/kg; Inactive; type: functional, organism-based
Rattus norvegicus [14] = experiment: DOPA accumulation in normal rat striatal region at 12.5 umol/kg expressed as percent of control; type: functional
Rattus norvegicus [15] = experiment: Locomotor activity in normal rat at 25 umol/kg expressed as percent of control; type: functional; summary of the method: as §1
Rattus norvegicus [16] = experiment: DOPA accumulation in reserpine-pretreated rat limbic region after subcutaneous administration of 50 umol/kg; Inactive; type: functional, organism-based; conditions: Limbic system
Rattus norvegicus [17] = experiment: DOPA accumulation in normal rat limbic region at 12.5 umol/kg expressed as percent of control; type: functional, Limbic system
Rattus norvegicus [18] = experiment: DOPA accumulation in reserpine-pretreated rat striatal region after subcutaneous administration of 50 umol/kg; Range is 1.7-4; type: functional; conditions: sc
Rattus norvegicus [19] = experiment: DOPA accumulation in normal rat cortex at of 50 umol/kg expressed as percent of control; type: functional
Rattus norvegicus [20] = experiment: DOPA accumulation in normal rat striatal region at of 50 umol/kg expressed as percent of control; type: functional
Rattus norvegicus [21] = experiment: DOPA accumulation in reserpine-pretreated rat limbic region after subcutaneous administration of 50 umol/kg; Range is 1.1-6.5; type: functional; conditions: Limbic system, sc
Rattus norvegicus [22] = experiment: DOPA accumulation in normal rat striatal region at 0.8 umol/kg expressed as percent of control; type: functional
Rattus norvegicus [23] = experiment: DOPA accumulation in normal rat striatal region at 27 umol/kg expressed as percent of control; type: functional
Rattus norvegicus [24] = experiment: Locomotor activity in reserpine-pretreated ratat the dose of 13 umol/kg; Accumulation counts/30 min; type: functional
Rattus norvegicus [25] = experiment: DOPA accumulation in reserpine-pretreated rat cortex after subcutaneous administration; Inactive; type: functional, organism-based
Rattus norvegicus [26] = experiment: DOPA accumulation in normal rat cortex at 27 umol/kg expressed as percent of control; Inactive; type: functional, organism-based
Rattus norvegicus [27] = experiment: DOPA accumulation in reserpine-pretreated rat limbic region after subcutaneous administration; type: functional; conditions: Limbic system, sc
Rattus norvegicus [28] = experiment: DOPA accumulation in reserpine-pretreated rat striatal region after subcutaneous administration; type: functional; conditions: sc
Rattus norvegicus [29] = experiment: DOPA accumulation in normal rat cortex at 0.8 umol/kg expressed as percent of control; Inactive; type: functional, organism-based
Rattus norvegicus [30] = experiment: Locomotor activity in normal rat at 213 umol/kg expressed as percent of control; type: functional
Rattus norvegicus [31] = experiment: DOPA accumulation in normal rat limbic region at 27 umol/kg expressed as percent of control; type: functional, Limbic system
Rattus norvegicus [32] = experiment: Locomotor activity in normal rat at 1.6 umol/kg expressed as percent of control; type: functional
Rattus norvegicus [33] = experiment: DOPA accumulation in normal rat limbic region at 0.8 umol/kg expressed as percent of control; type: functional, Limbic system
Rattus norvegicus [34] = experiment: DOPA accumulation in normal rat striatal region at 100 umol/kg expressed as percent of control; type: functional
Rattus norvegicus [35] = experiment: DOPA accumulation in normal rat limbic region at 100 umol/kg expressed as percent of control; type: functional, Limbic system
Rattus norvegicus [36] = experiment: Locomotor activity in normal rat at 100 umol/kg expressed as percent of control; type: functional; summary of the method: as §1
Rattus norvegicus [37] = experiment: Locomotor activity in reserpine-pretreated rat at the dose of 100 umol/kg; Accumulation counts/30 min; type: functional
Rattus norvegicus [38] = experiment: DOPA accumulation in normal rat cortex at 100 umol/kg expressed as percent of control; type: functional
Rattus norvegicus [39] = experiment: Locomotor activity in reserpine-pretreated ratat the dose of 213 umol/kg; Accumulation counts/30 min; type: functional
Rattus norvegicus [40] = experiment: DOPA accumulation in normal rat cortex at 213 umol/kg expressed as percent of control; Inactive; type: functional, organism-based
Rattus norvegicus [41] = experiment: DOPA accumulation in normal rat limbic region at 213 umol/kg expressed as percent of control; type: functional, Limbic system
Rattus norvegicus [42] = experiment: Locomotor activity in normal rat at 0.8 umol/kg expressed as percent of control; type: functional
Rattus norvegicus [43] = experiment: DOPA accumulation in normal rat cortex at 50 umol/kg expressed as percent of control; type: functional
Rattus norvegicus [44] = experiment: DOPA accumulation in reserpine-pretreated rat limbic region after subcutaneous administration of 50 umol/kg; Range is 0.44-3.5; type: functional; conditions: Limbic system, sc
Rattus norvegicus [45] = experiment: DOPA accumulation in normal rat striatal region at 50 umol/kg expressed as percent of control; Inactive; type: functional, organism-based
Rattus norvegicus [46] = experiment: DOPA accumulation in normal rat limbic region at 50 umol/kg expressed as percent of control; Inactive; type: functional, organism-based; conditions: Limbic system

## Oc1cccc([C@@H]2CCCN3CCCC23)c1 (some centres not stated)
Rattus norvegicus [1]
  Control: 153%
Rattus norvegicus [2]
  Control: 245%
D(2) dopamine receptor [3]
  IC50: 6.5 µM
Rattus norvegicus [4]
  Control: 72%
Rattus norvegicus [5]
  Control: inactive
Rattus norvegicus [6]
  Control: 135%
Rattus norvegicus [7]
  Locomotor activity: 21
D(2) dopamine receptor [8]
  IC50: 0.17 µM

## Oc1cccc(C2=CCCN3CCCCC23)c1 (configuration not stated)
Rattus norvegicus [9]
  Control: inactive
Rattus norvegicus [10]
  ED50: inactive
Rattus norvegicus [11]
  Locomotor activity: 8
Rattus norvegicus [12]
  Control: 45%
D(2) dopamine receptor [3]
  IC50: 5.3 µM
Rattus norvegicus [13]
  ED50: inactive
Rattus norvegicus [6]
  Control: 82%
Rattus norvegicus [14]
  Control: 200%
Rattus norvegicus [15]
  Control: 51%
Rattus norvegicus [16]
  ED50: inactive
D(2) dopamine receptor [8]
  IC50: 0.32 µM
Rattus norvegicus [17]
  Control: 165%

## Oc1cccc([C@H]2CCCN3CCCC23)c1 (some centres not stated)
Rattus norvegicus [18]
  ED50: 1.7 µmol/kg
Rattus norvegicus [1]
  Control: 46%
Rattus norvegicus [12]
  Control: 42%
D(2) dopamine receptor [3]
  IC50: 4.9 µM
Rattus norvegicus [4]
  Control: 83%
Rattus norvegicus [19]
  Control: 37%
Rattus norvegicus [20]
  Control: 46%
Rattus norvegicus [21]
  ED50: 1.1 µmol/kg
Rattus norvegicus [7]
  Locomotor activity: 25
D(2) dopamine receptor [8]
  IC50: 0.045 µM

## CCCN1CCC[C@H](c2cccc(O)c2)C1
Rattus norvegicus [22]
  Control: 81%
Rattus norvegicus [23]
  Control: 45%
Rattus norvegicus [24]
  Locomotor activity: 78
Rattus norvegicus [25]
  ED50: inactive
Rattus norvegicus [26]
  Control: inactive
Rattus norvegicus [27]
  ED50: 1 µmol/kg
Rattus norvegicus [28]
  ED50: 1.3 µmol/kg
Rattus norvegicus [29]
  Control: inactive
Rattus norvegicus [30]
  Control: 230%
Rattus norvegicus [31]
  Control: 40%
Rattus norvegicus [32]
  Control: 75%
Rattus norvegicus [33]
  Control: 86%

## O=C(O)C(=O)O.Oc1cccc(C2CCC3CCCCN3C2)c1 (configuration not stated)
Rattus norvegicus [34]
  Control: 56%
Rattus norvegicus [35]
  Control: 69%
D(2) dopamine receptor [3]
  IC50: 40 µM
Rattus norvegicus [36]
  Control: 220%
Rattus norvegicus [37]
  Locomotor activity: 262
Rattus norvegicus [38]
  Control: 62%
D(2) dopamine receptor [8]
  IC50: 7.9 µM

## CCCN1CCC[C@@H](c2cccc(O)c2)C1 [PRECLAMOL]
Rattus norvegicus [23]
  Control: 147%
Rattus norvegicus [25]
  ED50: inactive
Rattus norvegicus [26]
  Control: inactive
Rattus norvegicus [27]
  ED50: 0.8 µmol/kg
Rattus norvegicus [28]
  ED50: 1.7 µmol/kg
Rattus norvegicus [39]
  Locomotor activity: 12
Rattus norvegicus [30]
  Control: 40%
Rattus norvegicus [40]
  Control: inactive
Rattus norvegicus [41]
  Control: 95%
Rattus norvegicus [42]
  Control: 74%

## Oc1cccc(C2CCCN3CCCCC23)c1 (configuration not stated)
Rattus norvegicus [34]
  Control: 54%
Rattus norvegicus [11]
  Locomotor activity: 14
Rattus norvegicus [35]
  Control: 61%
D(2) dopamine receptor [3]
  IC50: 13 µM
Rattus norvegicus [36]
  Control: 142%
Rattus norvegicus [38]
  Control: 48%
D(2) dopamine receptor [8]
  IC50: 0.58 µM

## CCCN(CCc1ccsc1)C1CCc2c(O)cccc2C1 (configuration not stated)
D(2) dopamine receptor [3]
  IC50: 0.0088 µM
D(2) dopamine receptor [8]
  IC50: 0.00062 µM

## Oc1cccc(C2CCCN3CCCC23)c1 (racemic)
Rattus norvegicus [43]
  Control: 57%
Rattus norvegicus [44]
  ED50: 0.44 µmol/kg
D(2) dopamine receptor [3]
  IC50: 3.8 µM
Rattus norvegicus [4]
  Control: 48%
Rattus norvegicus [13]
  ED50: inactive
Rattus norvegicus [45]
  Control: inactive
Rattus norvegicus [46]
  Control: inactive
Rattus norvegicus [7]
  Locomotor activity: 13
D(2) dopamine receptor [8]
  IC50: 0.075 µM
